The source made the active and inactive calls. The calls are words filed in the database; no cut-off is given here.

One may read the inhibition as how much of the control response was suppressed.

Tested on in the first test: not listed separately
The test can be described thus: Induction of amyloid beta 40 fibril disassembly at 1:2 compound:amyloid-beta ratio. Summed up:
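Fresh preformed Aβ40 fibrils were incubated at 37 °C with compound at a compound/Aβ ratio of 1/2. Disassembly was followed by the change in thioflavin T fluorescence.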
For the compound `O=C(O)CCCCC1CCSS1` (centres undefined), the Activity was found to be 60%.

Take `COc1cc(/C=C/C(=O)CC(=O)/C=C/c2ccc(O)c(OC)c2)ccc1O`: the Activity stood at 90%.

Tested on in another test: not listed separately
The test can be described thus: Inhibition of amyloid beta (1 to 40) fibril formation at 10 uM after 8 days by thioflavin T fluorescent dye assay.
With `COc1ccc2c(c1)CN1c3ccc(OC)cc3CN2C1CCCCCCCN=[N+]=[N-]`, the inhibition result is “inactive”.

As for `C#CCNC(=O)CCCCC1CCSS1` (racemic), the inhibition result is “inactive”.

Tested on in the next test: not listed separately
The test can be described thus: Inhibition of amyloid beta (1 to 40) fibril formation at 10 uM after 8 days by thioflavin T fluorescent dye assay. Summed up: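 Compound at 10 µM was co-incubated for eight days with Aβ40 (50 µM) in the presence of thioflavin T. Dye fluorescence was read at 485 nm and expressed as percent of the control assay with Aβ40 alone.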
Regarding `COc1ccc2c(c1)CN1c3ccc(OC)cc3CN2C1CCCCCCCn1cc(COC(=O)Nc2ccc3cc4ccc(NC(C)=O)cc4nc3c2)nn1`, the inhibition came out at 50%.

In turn, `C#CCNCCC(=O)Nc1ccc2cc3ccc(NC(C)=O)cc3nc2c1` came in with an inhibition of 50%.

The compound `CC(=O)Nc1ccc2cc3ccc(NC(=O)Cn4cc(CNC(=O)CCCCC5CCSS5)nn4)cc3nc2c1` (centres undefined) showed an inhibition of 50%.

For the compound `CC(=O)Nc1ccc2cc3ccc(NC(=O)CCN)cc3nc2c1`, the inhibition came out at 50%.

On to `COc1ccc2c(c1)CN1c3ccc(OC)cc3CN2C1CCCCCCCn1cc(CNCCC(=O)Nc2ccc3cc4ccc(NC(C)=O)cc4nc3c2)nn1`, for which the inhibition was 50%.

Consider `CC(=O)Nc1ccc2cc3ccc(NC(=O)CCNC(=O)CCCCC4CCSS4)cc3nc2c1` (centres undefined), for which the inhibition stood at 50%.

Turning to `CC(=O)Nc1ccc2cc3ccc(NC(=O)CN=[N+]=[N-])cc3nc2c1`, the inhibition was 50%.

Compound `COc1cc(/C=C/C(=O)CC(=O)/C=C/c2ccc(O)c(OC)c2)ccc1O` registered an inhibition of 80%.

For `C#CCOC(=O)Nc1ccc2cc3ccc(NC(C)=O)cc3nc2c1`, the inhibition result was “Active”.

The species entered for another test is Mus musculus. In words: Binding affinity to beta amyloid plaque in triple transgenic alzheimer disease mouse model hippocampus at 100 uM after 90 mins by fluorescence microscopy. It counts as tissue-based. A digest of the protocol:
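Plaque labeling was read from the compound's native fluorescence with fluorescein optics. Plaques were confirmed by thioflavin S staining of adjacent sections. Controls were age-matched wild-type sections, untreated sections and DAPI counterstain.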
For `COc1ccc2c(c1)CN1c3ccc(OC)cc3CN2C1CCCCCCCn1cc(CNCCC(=O)Nc2ccc3cc4ccc(NC(C)=O)cc4nc3c2)nn1`, the result was Active.
